Assay results from ChEMBL document CHEMBL1649143, “In vitro activities of fluconazole and voriconazole against clinical isolates of Candida spp. determined by disk diffusion testing in Turin, Italy” (2009).
≈ marks a conversion by molar mass, not a printed value.

Key:
Candida tropicalis [1] = test: Antifungal activity against Candida tropicalis assessed as dose dependent percent susceptible isolates at 25 ug/disc by CLSI M44-A disk diffusion method; format: functional
Procedure, shortened: (§1)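 Agar disk diffusion per CLSI M44-A on clinical Candida isolates collected in Turin, Italy; 1,024 isolates tested in total. Each isolate was classed as susceptible (S), susceptible-dose dependent (SDD) or resistant (R), and the percentage of isolates per species in each category was reported.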

Pichia kudriavzevii [2] = test: Antifungal activity against Candida krusei by reference dilution method; format: functional
Pichia norvegensis [3] = test: Antifungal activity against Candida norvegensis by reference dilution method; format: functional
Candida albicans [4] = test: Antifungal activity against Candida albicans by reference dilution method; format: functional
Pichia norvegensis [5] = test: Antifungal activity against Candida norvegensis assessed as dose dependent percent susceptible isolates at 25 ug/disc by CLSI M44-A disk diffusion method; format: functional; procedure, shortened: as §1
[6] = Antifungal activity against Candida membranifaciens assessed as percent susceptible isolates at 25 ug/disc by CLSI M44-A disk diffusion method; format: functional
Procedure, shortened: (§2)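 Clinical yeast isolates tested by agar disk diffusion per CLSI M44-A. Zone diameters were converted to MICs by an automated zone-reading system applying species-specific linear regression against reference dilution MICs. Isolates were classed as susceptible, susceptible-dose dependent or resistant using CLSI MIC breakpoints, and reported as number and percent susceptible per species.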

Nakaseomyces glabratus [7] = test: Antifungal activity against Candida glabrata assessed as percent resistant isolates at 25 ug/disc by CLSI M44-A disk diffusion method; format: functional; procedure, shortened: as §1
Candida albicans [8] = test: Antifungal activity against Candida albicans assessed as dose dependent percent susceptible isolates at 25 ug/disc by CLSI M44-A disk diffusion method; format: functional; procedure, shortened: as §1
Candida parapsilosis [9] = test: Antifungal activity against Candida parapsilosis assessed as percent susceptible isolates at 25 ug/disc by CLSI M44-A disk diffusion method; format: functional; procedure, shortened: as §1
Candida tropicalis [10] = test: Antifungal activity against Candida tropicalis assessed as percent susceptible isolates at 25 ug/disc by CLSI M44-A disk diffusion method; format: functional; procedure, shortened: as §1
[11] = Antifungal activity against Candida humicola assessed as percent susceptible isolates at 25 ug/disc by CLSI M44-A disk diffusion method; format: functional; procedure, shortened: as §2
Clavispora lusitaniae = test: Antifungal activity against Candida lusitaniae assessed as percent susceptible isolates at 25 ug/disc by CLSI M44-A disk diffusion method; format: functional; procedure, shortened: as §2
Candida tropicalis [12] = test: Antifungal activity against Candida tropicalis assessed as percent resistant isolates at 25 ug/disc by CLSI M44-A disk diffusion method; format: functional; procedure, shortened: as §1
Kluyveromyces marxianus [13] = test: Antifungal activity against Candida kefyr assessed as percent susceptible isolates at 25 ug/disc by CLSI M44-A disk diffusion method; format: functional; procedure, shortened: as §1
Kluyveromyces marxianus [14] = test: Antifungal activity against Candida kefyr assessed as percent resistant isolates at 25 ug/disc by CLSI M44-A disk diffusion method; format: functional; procedure, shortened: as §1
Candida albicans [15] = test: Antifungal activity against Candida albicans assessed as percent susceptible isolates at 25 ug/disc by CLSI M44-A disk diffusion method; format: functional; procedure, shortened: as §1
Nakaseomyces glabratus [16] = test: Antifungal activity against Candida glabrata by reference dilution method; format: functional
Pichia fermentans = test: Antifungal activity against Candida lambica assessed as percent susceptible isolates at 25 ug/disc by CLSI M44-A disk diffusion method; format: functional; procedure, shortened: as §2
Candida parapsilosis [17] = test: Antifungal activity against Candida parapsilosis assessed as dose dependent percent susceptible isolates at 25 ug/disc by CLSI M44-A disk diffusion method; format: functional; procedure, shortened: as §1
Pichia norvegensis [18] = test: Antifungal activity against Candida norvegensis assessed as percent resistant isolates at 25 ug/disc by CLSI M44-A disk diffusion method; format: functional; procedure, shortened: as §1
Nakaseomyces glabratus [19] = test: Antifungal activity against Candida glabrata assessed as percent susceptible isolates at 25 ug/disc by CLSI M44-A disk diffusion method; format: functional; procedure, shortened: as §1
Diutina rugosa = test: Antifungal activity against Candida rugosa assessed as percent susceptible isolates at 25 ug/disc by CLSI M44-A disk diffusion method; format: functional; procedure, shortened: as §2
Pichia kudriavzevii [20] = test: Antifungal activity against Candida krusei assessed as dose dependent percent susceptible isolates at 25 ug/disc by CLSI M44-A disk diffusion method; format: functional; procedure, shortened: as §1
Candida tropicalis [21] = test: Antifungal activity against Candida tropicalis by reference dilution method; format: functional
Candida parapsilosis [22] = test: Antifungal activity against Candida parapsilosis by reference dilution method; format: functional; conditions: Lodderomyces parapsilosis
Candida = test: Antifungal activity against Candida sp. by reference dilution method; format: functional
Pichia kudriavzevii [23] = test: Antifungal activity against Candida krusei assessed as percent resistant isolates at 25 ug/disc by CLSI M44-A disk diffusion method; format: functional; procedure, shortened: as §1
[Candida] intermedia = Antifungal activity against Candida intermedia assessed as percent susceptible isolates at 25 ug/disc by CLSI M44-A disk diffusion method; format: functional, Sungouiella intermedia; procedure, shortened: as §2
Pichia kudriavzevii [24] = test: Antifungal activity against Candida krusei assessed as percent susceptible isolates at 25 ug/disc by CLSI M44-A disk diffusion method; format: functional; procedure, shortened: as §1
Cyberlindnera jadinii = test: Antifungal against Candida utilis assessed as percent susceptible isolates at 25 ug/disc by CLSI M44-A disk diffusion method; format: functional; procedure, shortened: as §2
[25] = Antifungal activity against Candida holmii assessed as percent susceptible isolates at 25 ug/disc by CLSI M44-A disk diffusion method; format: functional; conditions: Kazachstania exigua; procedure, shortened: as §2
Nakaseomyces glabratus [26] = test: Antifungal activity against Candida glabrata assessed as dose dependent percent susceptible isolates at 25 ug/disc by CLSI M44-A disk diffusion method; format: functional; procedure, shortened: as §1
Candida albicans [27] = test: Antifungal activity against Candida albicans assessed as percent resistant isolates at 25 ug/disc by CLSI M44-A disk diffusion method; format: functional; procedure, shortened: as §1
Kluyveromyces marxianus [28] = test: Antifungal activity against Candida kefyr by reference dilution method; format: functional

SMILES: OC(Cn1cncn1)(Cn1cncn1)c1ccc(F)cc1F [FLUCONAZOLE]
- Activity (Candida tropicalis [1]): 3%
- MIC50 (Pichia kudriavzevii [2]): 128 µg/mL (≈ 418 µM)
- MIC90 (Pichia kudriavzevii [2]): 256 µg/mL (≈ 836 µM)
- MIC50 (Pichia norvegensis [3]): 128 µg/mL (≈ 418 µM)
- MIC90 (Pichia norvegensis [3]): 256 µg/mL (≈ 836 µM)
- MIC50 (Candida albicans [4]): 0.5 µg/mL (≈ 1.63 µM)
- MIC90 (Candida albicans [4]): 4 µg/mL (≈ 13.1 µM)
- Activity (Pichia norvegensis [5]): 21%
- Activity [6]: 92.9%
- Activity (Nakaseomyces glabratus [7]): 9%
- Activity (Candida albicans [8]): 1%
- Activity (Candida parapsilosis [9]): 96%
- Activity (Candida tropicalis [10]): 92%
- Activity [11]: 92.9%
- Activity (Clavispora lusitaniae): 92.9%
- Activity (Candida tropicalis [12]): 5%
- Activity (Kluyveromyces marxianus [13]): 96%
- Activity (Kluyveromyces marxianus [14]): 4%
- Activity (Candida albicans [15]): 98%
- MIC50 (Nakaseomyces glabratus [16]): 4 µg/mL (≈ 13.1 µM)
- MIC90 (Nakaseomyces glabratus [16]): 64 µg/mL (≈ 209 µM)
- Activity (Pichia fermentans): 92.9%
- Activity (Candida parapsilosis [17]): 4%
- Activity (Pichia norvegensis [18]): 79%
- Activity (Nakaseomyces glabratus [19]): 82%
- Activity (Diutina rugosa): 92.9%
- Activity (Pichia kudriavzevii [20]): 21%
- MIC50 (Candida tropicalis [21]): 2 µg/mL (≈ 6.53 µM)
- MIC90 (Candida tropicalis [21]): 16 µg/mL (≈ 52.2 µM)
- MIC50 (Candida parapsilosis [22]): 0.5 µg/mL (≈ 1.63 µM)
- MIC90 (Candida parapsilosis [22]): 4 µg/mL (≈ 13.1 µM)
- MIC50 (Candida): 2 µg/mL (≈ 6.53 µM)
- MIC90 (Candida): 128 µg/mL (≈ 418 µM)
- Activity (Pichia kudriavzevii [23]): 68%
- Activity ([Candida] intermedia): 92.9%
- Activity (Pichia kudriavzevii [24]): 11%
- Activity (Cyberlindnera jadinii): 92.9%
- Activity [25]: 92.9%
- Activity (Nakaseomyces glabratus [26]): 9%
- Activity (Candida albicans [27]): 1%
- MIC50 (Kluyveromyces marxianus [28]): 0.25 µg/mL (≈ 0.816 µM)
- MIC90 (Kluyveromyces marxianus [28]): 0.25 µg/mL (≈ 0.816 µM)
